Only some compounds are listed: those with a hit (about 3.9% of all), similar ones and a draw of the others.
XBP1 UPR activ: activators of adaptive arm of unfolded protein response (XBP1); CHO-XBP1 luciferase reporter, IRE1-XBP1 UPR activation, luminescence; percent of tunicamycin response, DMSO as zero; hit rate 0.33% among 330,000; activation, % at 20 µM;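 active means versus positive control, 20 µM dose yields 30% or more activation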;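 further: 100% = tunicamycin at 10 µg/mL and 0% = DMSO only wells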
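Material: IRE1-XBP1 luciferase reporter CHO line / Quantity: one thousand reporter cells per well / Buffer or medium: F12 with 10% serum / Compound: 20 µM single concentration, DMSO 1% / Times: 6 h treatment, 37 °C / Detection: Steady-Glo luciferase glow luminescence, 10 min after reagent addition / Benchmarks: tunicamycin high, DMSO low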
Jurkat NFkB inh: inhibitors of the PMA/ionomycin-induced NF-kB reporter in Jurkat cells; PMA/ionomycin-induced NF-kB luciferase reporter, luminescence; inhibition, % at 4 µM; hit rate 0.53% among 330,000; AID 435003; in the data active means inhibition above about 50%
CHOP inhibitor: blocks CHOP induction under ER stress; CHO-K1 CHOP-promoter luciferase, tunicamycin-induced, 15-18 h; inhibition, % at 10 µM; hit rate 3.8% among 220,000; AID 2732;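 active means compounds that reduced the stress-induced luciferase reporter signal by more than about 70% of percent inhibition, limit read from the data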;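 further: 0% = tunicamycin plus vehicle and 100% = wells without tunicamycin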
697 NFkB inh: lowers PMA/ionomycin-induced NF-kB signal in 697 B cells; 697 B-cell NF-kB luciferase reporter, 16 h; hit rate 0.33% among 330,000; inhibition, % at 4 µM; in the data active means inhibition above about 35%
UPR CHOP act: activators of apoptotic arm of unfolded protein response (CHOP). CHO-CHOP luciferase reporter, UPR activation, luminescence; percent of tunicamycin response over DMSO baseline. activation, % at 10 µM. hit rate 0.34% among 330,000. AID 449763;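 active means at 10 µM dose, activation of 40% or more, normalized to positive control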;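 further: 100% = tunicamycin at 10 µg/mL and 0% = DMSO alone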
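Evaluation: % reporter activation, DMSO baseline versus tunicamycin full activation; System: CHO-CHOP luciferase reporter cell line; Input: 500 cells/well; Incubation: 6 h compound treatment, 37 °C; Measured by: Steady-Glo luciferase luminescence; Dosing: one dose, 10 µM in 0.5% DMSO; Buffer or medium: F12 medium, 10% FBS; Benchmarks: positive tunicamycin 10 µg/mL, negative DMSO alone.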
Gli-Sufu antag: blocks Gli-Sufu signaling in a luciferase reporter; hit rate 0.74% among 340,000; Sufu-KO-LIGHT fibroblasts, Gli luciferase reporter luminescence; AID 588413; inhibition, % at 5 µM;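 active means inhibition above about 55%, limit read from the data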;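 further: 0% = DMSO-treated cells and 100% = wells with medium but no cells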
The depositor's hits bear a star; · = no result given.

SMILES | XBP1 UPR activ | Jurkat NFkB inh | CHOP inhibitor | 697 NFkB inh | UPR CHOP act | Gli-Sufu antag
O=[N+]([O-])c1ccc(S(=O)(=O)NCCS(=O)(=O)N2CCN(c3ccccc3)CC2)cc1 | -4.6 | -3.1 | · | 16.7 | -1.5 | -8.1
O=C(O)c1cc(S(=O)(=O)N2CCCCC2)ccc1N1CCOCC1 | 0.5 | -1.9 | · | -7.5 | -0.1 | -9.0
CN(Cc1ccccc1)S(=O)(=O)c1ccc(N2CCCC2=O)cc1 | 0.9 | 4.1 | · | 8.7 | -0.9 | -0.3
CCCN(CC(=O)Nc1cccc(Br)c1)CC(=O)Nc1ccc(F)c(F)c1F | -5.6 | 4.1 | 79.1* | 1.4 | -2.3 | 9.4
O=C(NC1CCCCCC1)C1CCC(CNS(=O)(=O)c2ccc(Br)s2)CC1 (centres undefined) | -2.6 | -7.8 | 94.7* | -12.9 | -0.7 | 10.0
Cc1cccc(C(=O)NCC(=O)N2CCC2)c1 | 1.5 | -13.5 | · | 2.6 | -0.8 | 4.5
FC(F)(F)c1cccc(NC(=S)NC2CCCC2)c1 | 1.3 | 3.8 | 10.9 | -42.3 | 0.3 | 1.8
CC(C)C(=O)N1CCN(c2ccc(NC(=O)c3ccc([N+](=O)[O-])o3)cc2Cl)CC1 | · | · | 15.7 | · | · | 17.6
Cc1ccc(-c2[nH][nH]c(=O)c(=O)c2N=Nc2ccccc2)cc1 | 4.6 | -3.8 | 74.7* | -30.2 | -0.3 | -9.4
CCOc1ccc(NC(=O)Nc2cc(OCC(F)(F)F)cc(OCC(F)(F)F)c2)cc1 | -0.7 | 8.6 | 73.3* | -0.1 | 11.7 | 9.2
Cc1cc(NC(c2ccc(Cl)cc2)c2ccc3cccnc3c2O)no1 (centres undefined) | 1.2 | 33.5 | 80.4* | -32.3 | 7.9 | 67.2*
CC(/C=C1\SC(=O)N(CC(=O)Nc2cccc(O)c2)C1=O)=C\c1ccccc1 | 4.6 | -1.4 | 94.9* | -6.7 | 0.9 | 9.1
CCSC1=N/C(=C\c2ccc3c(c2)OCO3)C(=O)S1 | 0.6 | -2.3 | 73.6* | -17.3 | 2.1 | -10.6
COc1ccc(CCNC(=O)COC(=O)CSc2ccc(C(N)=O)cc2[N+](=O)[O-])cc1OC | · | · | · | · | · | -9.1
COc1cc2c(c(OC)c1OC)-c1ccc(OC)c(=O)cc1C(N)CC2 (centres undefined) | · | · | · | · | · | 45.9
O=C(Cn1c(NCCCO)nc2ccccc21)c1ccc(Cl)cc1Cl | -2.8 | -17.6 | · | -18.9 | -0.2 | 5.3
CC1(C)Cc2nc3sc4c(N(CCO)CCO)ncnc4c3cc2CO1 | 2.2 | -12.6 | -38.3 | -5.3 | 1.8 | -18.3
COc1cc(NC(=O)c2cc3sccc3n2C)cc(OC)c1 | 1.3 | -94.2 | 75.0* | -83.5 | 4.8 | -54.7
CCC(=O)Oc1oc(-c2ccccc2)nc1C=Nc1ccc(C)cc1 | 4.3 | 7.6 | -57.0 | 11.9 | 6.5 | -4.4
C=CCn1c(=O)c2ccc(C(=O)NCc3ccccc3)cc2n(Cc2ccc(Cl)cc2)c1=O | 23.6 | 4.2 | 86.5* | 15.9 | 4.1 | 6.6
N#Cc1cc(-c2ccccc2)nc(Oc2ccc(Cl)cc2)n1 | 9.6 | 14.5 | 71.2* | -11.0 | 4.3 | -18.6
COc1ccc(CCC(C)Nc2cccc(F)c2)cc1 (centres undefined) | -1.1 | -10.6 | 87.5* | 1.9 | 1.9 | 4.8
Cc1cccc(C)c1NC(=O)CCCSc1nnnn1C | -0.3 | -19.1 | -12.5 | -4.1 | 1.9 | 3.7
C/C(=N\Nc1ccc(S(=O)(=O)Nc2ccccc2)cc1[N+](=O)[O-])c1ccncc1 | 4.7 | 18.4 | 42.9 | -47.4 | 0.0 | ·
CCCCCCCc1ccc(-c2ccc(O)cc2)nc1 | 1.7 | -22.7 | 95.7* | -151.4 | 7.5 | -56.8
CCOC(=O)[C@@H]1[C@H]2COc3ccccc3[C@H]2N2C(=O)N(c3cccc(Cl)c3)C(=O)[C@]12C | 0.5 | 5.2 | · | 10.3 | 0.2 | -4.0
CC(C)c1ccc(/C=c2\sc3nc(-c4ccncc4)nn3c2=O)cc1 | 2.3 | -2.9 | 70.9* | -8.1 | 2.3 | 3.9
COC(=O)c1ccc2c(=O)n(Cc3ccco3)c(SCC(=O)Nc3ccccc3Cl)nc2c1 | 12.2 | 0.7 | -6.2 | -6.0 | 8.1 | 2.6
CC(C)Cn1c(N)c(C(=O)CSc2ncccn2)c(=O)n(C)c1=O | 0.0 | 9.5 | · | 0.9 | -0.3 | 4.8
O=[N+]([O-])c1cccc(CNC2CCCCCC2)c1 | -1.4 | 14.9 | 50.1 | 8.9 | -0.5 | 12.8

Screens (PubChem BioAssay)
